Assay outcomes: PubChem BioAssay, Sanford-Burnham Center for Chemical Genomics
CSN inh: blocks human CSN-mediated cullin deneddylation; Q92905; Purified CSN, SCF-Nedd8-OG deneddylation, fluorescence polarization; inhibition, % at 12.5 µM; hit rate 0.38% among 360,000; AID 651999;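 active = pattern-corrected inhibition above about 35%, with an unprinted fluorescence ratio check between 0.5 and 1.5, limit read from the data, passing the limit was not always enough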;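 also: 0% = enzyme with substrate and 100% = substrate without enzyme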
Target sequence (Q92905 whole entry, looked up, one chain of several): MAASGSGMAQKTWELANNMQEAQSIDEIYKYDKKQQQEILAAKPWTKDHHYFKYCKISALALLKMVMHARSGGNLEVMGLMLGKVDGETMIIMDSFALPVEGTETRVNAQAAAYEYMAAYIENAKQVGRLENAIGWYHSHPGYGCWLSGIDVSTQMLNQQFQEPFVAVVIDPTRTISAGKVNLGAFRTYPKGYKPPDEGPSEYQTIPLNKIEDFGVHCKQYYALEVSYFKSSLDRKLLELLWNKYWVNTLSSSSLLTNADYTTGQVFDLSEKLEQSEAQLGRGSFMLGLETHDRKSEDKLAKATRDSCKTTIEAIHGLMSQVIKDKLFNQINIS
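Test system: Human Csn5 produced in HEK293T cells | Compound: 12.5 µM single point | Times: 90 min, room temperature | Signal: Fluorescence polarization readout | Read-out basis: % inhibition of substrate cleavage by Csn5 | Controls: no-enzyme wells high, enzyme-with-substrate wells low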
Scp-1 inhibitor: Scp-1 (human) phosphatase inhibition; Q9GZU7; inhibition, % at 20 µM; hit rate 0.88% among 340,000; Recombinant Scp1, phosphopeptide, malachite green phosphate absorbance; AID 493091;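 active = inhibition above about 50% at 20 µM, limit read from the data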;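 also: plate controls were DMSO wells with enzyme for no effect and wells lacking enzyme for full effect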
Target sequence (Q9GZU7 76-261 limits assumed): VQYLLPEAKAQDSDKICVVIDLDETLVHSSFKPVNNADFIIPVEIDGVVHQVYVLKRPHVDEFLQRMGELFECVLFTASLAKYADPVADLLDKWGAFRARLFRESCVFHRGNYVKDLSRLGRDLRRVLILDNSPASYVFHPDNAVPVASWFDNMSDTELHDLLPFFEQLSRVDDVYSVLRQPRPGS
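Test system – truncated SCP-1 phosphatase (76-261aa) · Reagent – Phosphorylated 17-residue peptide substrate · Incubation – 45 min room-temperature reaction, 5 min colour, 30 min stabiliser · Detection – colorimetric phosphate reagent with accelerator and stabiliser, absorbance at 630 nm · Measure – % inhibition at 20 µM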
LMPTP block: LMPTP (human) inhibition | P24666 | recombinant LMPTP-A, OMFP fluorogenic substrate, fluorescence intensity | inhibition, % at 20 µM | hit rate 0.22% among 360,000 | AID 651560;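 active = compounds that cut the enzyme signal by at least half of the control window in the single-dose screen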;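 also: plate controls were DMSO wells with enzyme plus substrate for no effect and substrate without enzyme for full effect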
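Assay system: LMPTP-A phosphatase enzyme | Input: 0.625 nM enzyme | Also added: Fluorogenic phosphatase substrate OMFP at 400 µM final | Compound dosing: One test concentration per compound, 20 µM, with 3% DMSO overall | Schedule: 50 min enzyme reaction at room temperature, protected from light | Signal: Fluorescence intensity | Benchmarks: no-enzyme and uninhibited controls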
SUMO1-SIM PPI: modulators of human SUMO1-mediated protein-protein interactions; SUMO1 binding to a labelled peptide, TR-FRET, 1 h; inhibition, % at 20 µM; hit rate 0.33% among 360,000; AID 602429; in the data active = inhibition above about 37%
Target sequence (P63165 whole entry, looked up): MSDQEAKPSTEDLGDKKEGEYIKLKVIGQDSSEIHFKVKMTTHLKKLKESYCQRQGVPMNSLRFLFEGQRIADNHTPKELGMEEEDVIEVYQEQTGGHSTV
STEP block: blocks human striatal-enriched tyrosine phosphatase | P54829 | recombinant STEP, OMFP fluorogenic substrate, fluorescence | inhibition, % at 20 µM | hit rate 0.25% among 360,000 | AID 588621;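 active = inhibition at 20 µM, scaled per plate between control wells, above about 37%, limit read from the data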;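 also: 0% = DMSO with enzyme and substrate and 100% = substrate only without enzyme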
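Material: STEP (striatal-enriched tyrosine phosphatase) enzyme, cell-free; Compound dosing: 20 µM single dose in 1% DMSO; Technique: fluorescence read at 480 nm ex / 540 nm em; Times: reaction 20 min, ambient temperature; Medium: 50 mM Bis-Tris pH 6.0 with 2.5 mM DTT and 0.005% Tween 20; Also added: OMFP at 25 µM.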
DNMT1 block: inhibitors of human DNMT1; AID 588458; inhibition (reported as % activation of signal), % at 10 µM; hit rate 0.83% among 360,000; DNMT1 molecular beacon, Hinp1I cleavage, fluorescence; P26358; in the data active = inhibition above about 50%
DNMT1 interf DR: shows spectral interference in the DNMT1 beacon assay; shares compounds with DNMT1 block; molecular beacon fluorescence, spectral interference counter-screen; IC50, µM; 200 tested, under 10 active; AID 602382; call rule not given here
DNMT1 inh conf: DNMT1 inhibition confirmation, single concentration. shares compounds with DNMT1 block. DNMT1 molecular beacon HinP1I cleavage, fluorescence. inhibition, % at 10 µM. hit rate 8% among 2,300. AID 602385;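 active = average inhibition of at least 30% in the single-concentration confirmation test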
Beacon interf: beacon fluorescence artifact counter-screen; shares compounds with DNMT1 block; DNMT1 molecular beacon spectral interference counterscreen, fluorescence 485/520; activation (fluorescence interference), % at 10 µM; hit rate 1% among 2,300; AID 602387;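 active = activation of at least 30% at 10 µM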;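 also: DNMT1 catalytic domain with a HinP1I cleavage step and a FAM/dabcyl DNA beacon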
Numbers without * were called inactive; . = no result given; ! = not confirmed by another sample. A selection: hits, their analogues and other compounds. The true share with any hit is near 2%.

SMILES	CSN inh	Scp-1 inhibitor	LMPTP block	SUMO1-SIM PPI	STEP block	DNMT1 block	DNMT1 inh conf	Beacon interf	others
Cc1ccc(-c2nc3cccnc3o2)cc1NC(=O)COc1ccc(Cl)cc1C	-6	3	2	19	5	73*	2	-7
CC(C)c1cc(N=NC(N)=O)cc(C(C)C)c1O	-2	-3	0	-27	0	-1	.	.
O=C(Cn1cc(COc2ccc(Br)cc2)nn1)c1ccc(O)cc1	4	1	1	-3	2	-3	.	.
Nc1ccccc1C(=O)NN=Cc1cccc([N+](=O)[O-])c1	1	.	0	-22	-1	1	.	.
Cc1ccc(C(=O)Nc2cccc(C(F)(F)F)c2)cc1NC(=O)c1cnnc2ccccc12	5	1	2	3	5	55*!	3	-1
Oc1ccc(-c2cn3ccccc3n2)cc1	0	0	-1	-2	1	153*	5	2
CC(C)(C)OC(=O)NCCCCCNC(=O)c1[nH]cnc1C(=O)NC1CCN(C(=O)OC(C)(C)C)CC1	-1	0	3	-3	-1	76*	8	7
COc1ccc(/C(C)=N/NC(=O)c2nnn(-c3nonc3N)c2-c2cccs2)cc1	-1	-8	-1	-4	-5	1	.	.
CCCCCn1c(=NC(C)=O)c(C#N)cc2c(=O)n3ccccc3nc21	8	2	18	-12	0	78*	2	2
CC1CCCCN1S(=O)(=O)c1ccc(S(=O)(=O)N2CCN(c3ccc(F)cc3)CC2)cc1 (stereo not drawn)	2	-4	-3	2	1	52*	3	3
Cc1ccc(-n2cccc2/C=C2/C(=N)N3C(=NC2=O)SN=C3S(C)(=O)=O)cc1	25	31	10	-6	4	76*	19	2
O=C(c1cc(Br)c(Br)s1)N1CCOCC1	3	-6	-10	-46	3	-3	.	.
O=C(O)c1cccc(-n2cccc2/C=C/[N+](=O)[O-])c1	32	85*	5	68*	21	89*	5	-1
CCc1nn(CC(=O)NC(C)CCc2ccccc2)c(=O)c2cc3cc(F)ccc3n12 (stereo not drawn)	0	-2	1	4	3	53*	2	1
COCCNC(=S)N/N=C(\C)c1ccc(OC(F)F)cc1	3	-11	0	-10	1	62*	0	3
COc1ccc2oc(=O)c(C(=O)NCc3ccccc3)cc2c1	1	-5	0	-41	-2	51*	5	2
C=CCn1c(SCC(=O)NC2CCCC2)nc2scc(-c3ccco3)c2c1=O	3	1	6	3	10	52*	2	3
Cc1nc2sccn2c(=O)c1CCN1CCC(=C(c2ccc(F)cc2)c2ccc(F)cc2)CC1	-2	-4	6	2	-1	59*	-1	1
Cc1cc(NC(=O)c2cc3ncc(Br)cn3n2)no1	1	-6	0	-9	-1	4	.	.
COc1ccc(CCNC(=O)c2ccc(OCc3c(C)noc3C)cc2)cc1OC	-3	-2	0	-6	-3	54*	10	9
CCOc1ccc(NC(=O)c2ccc3c(c2)OCCO3)cc1S(=O)(=O)N(CC)CC	1	12	1	6	3	-4	.	.
O=C(NCc1ccc(F)cc1)C1CCN(S(=O)(=O)c2cccc3nonc23)CC1	-3	4	0	-10	3	3	.	.
O=C(Nc1nc(-c2ccco2)c(-c2ccco2)s1)c1c(F)cccc1Cl	49*	-9	5	5	1	70*	6	22
Cc1ccc(CN2CCNC(=O)C2CC(=O)NCCCn2ncc3ccccc32)o1 (stereo not drawn)	5	12	-1	0	-1	-3	.	.
O=C(CCNS(=O)(=O)c1ccccc1C(F)(F)F)N1CCCCCCC1	-7	-5	0	2	-2	52*	2	3
SMILES	CSN inh	Scp-1 inhibitor	LMPTP block	SUMO1-SIM PPI	STEP block	DNMT1 block	DNMT1 inh conf	Beacon interf	others
CCOCCCn1c(=NC(C)=O)c(C#N)cc2c(=O)n3cccc(C)c3nc21	-1	10	22	8	-1	22	.	.
S=C(c1ccc(Br)cc1)N1CCCC1	5	-12	-1	2	1	-1	.	.
Cc1cccc(C)c1NC(=O)CSc1nc2[nH]c(=O)cc(O)c2s1	3	-4	-1	2	-2	4	.	.
C=CCn1c(=O)c(C(=O)NC(C)c2ccccc2)c(O)c2ccccc21 (stereo not drawn)	3	-11	1	3	-1	84*	3	4
O=C(Nc1ccc(Cl)cc1)C1C2CCCCC21 (stereo not drawn)	-3	-4	0	0	0	1	.	.
COc1ccc(-n2c(SCC(=O)Nc3ccc(NC(C)=O)cc3)nc3ccccc3c2=O)cc1	-1	-4	-1	11	2	-8	.	.
CC1CC1C(=O)OCC(=O)Nc1cccc([N+](=O)[O-])c1 (stereo not drawn)	12	-9	0	-10	-1	-1	.	.
CSCCC(NC(=O)COc1ccccc1)C(=O)N(C)CC(=O)Nc1ccc(Cl)cc1 (stereo not drawn)	-1	-5	-1	-1	-2	0	.	.
COC(=O)c1cc2occc2n1Cc1nc(-c2ccccc2Cl)oc1C	2	-13	0	2	-12	86*	1	2
COc1cc(OC)c2ccc(=O)oc2c1C(CCN1CCOCC1)c1ccc2c(c1)OCO2 (stereo not drawn)	0	1	-1	-5	-1	61*	4	2
O=C(CCC(=O)Nc1ccc(F)cc1)N/N=C/c1cc([N+](=O)[O-])ccc1O	-1	6	-1	-16	-1	-1	.	.
CCOCCCNC(=O)c1cccc(OC2CCN(S(C)(=O)=O)CC2)c1	-4	-4	-2	1	-3	-1	.	.
COc1ccc(NC(=O)c2cc3c(=O)n(C)c4ccccc4c3s2)cc1OC	21	-3	1	4	-4	75*	2	-2
